Results from ChEMBL document CHEMBL1156490, “TLR9 agonist acts by different mechanisms synergizing with bevacizumab in sensitive and cetuximab-resistant colon cancer xenografts” (2007).
The source made the active and inactive calls. The rule behind the calls is not given here.

Tests used:
Homo sapiens [1] = assay: Inhibition of activated form of pAkt expression in human GEO tumor xenografts in BALB/c mouse at 1 mg/kg, ip three times a week for 4 weeks measured after 8 weeks by ELISA; format: functional, organism-based; design: dose 1 mg/kg
HUVEC [2] = assay: Inhibition of migration in HUVEC at 1 uM by wound healing assay; format: functional, cell-based; conditions: Homo sapiens
Homo sapiens [3] = assay: Antitumor activity in cetuximab-resistant human GEO-CR tumor xenografted BALB/c mouse at 1 mg/kg, ip administered 3 times per week for 4 weeks; format: functional, organism-based; design: dose 1 mg/kg
In short: (§1)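 Athymic nude mice, five weeks old, received s.c. GEO, LS174T or GEO-CR colon cancer cells (10^7 per mouse) in Matrigel. Tumors were detected after 7 days and groups of 10 were randomized. Dosing was i.p. at 1 mg/kg three times per week for 4 weeks. Tumor volume = π/6 × larger diameter × (smaller diameter)². Groups were compared by Student's t test.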

Homo sapiens [4] = assay: Inhibition of activated form of VEGF expression in human GEO tumor xenografts in BALB/c mouse at 1 mg/kg, ip three times a week for 4 weeks measured after 8 weeks by ELISA; format: functional, organism-based; design: dose 1 mg/kg
Homo sapiens [5] = assay: Potentiation of bevacizumab-induced inhibition of mVEGF level in human GEO tumor xenografted in BALB/c mouse at 1 mg/kg, ip three times a week for 4 weeks measured after 8 weeks by ELISA; format: functional, organism-based; design: dose 1 mg/kg
In short: (§2)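 Serum was taken from killed xenograft-bearing mice and assayed by sandwich ELISA. Plates were coated overnight at 4°C with anti-hVEGF or anti-mVEGF polyclonal antibody (1 μg/ml in PBS, pH 7.5), with avidin–biotinylated HRP detection and absorbance read at 490 nm. Concentrations came from linear regression of recombinant hVEGF or mVEGF standard curves.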

Homo sapiens [6] = assay: Antitumor activity against human GEO tumor xenografted BALB/c mouse at 1 mg/kg, ip three times a week for 4 weeks measured after 8 weeks; format: functional, organism-based; design: dose 1 mg/kg; in short: as §1
HUVEC [7] = assay: Inhibition of adhesion to matrix in HUVEC at 1 uM by cell adhesion assay; format: functional, cell-based; conditions: Homo sapiens
In short: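 Wells were precoated for 1 h with Matrigel (1 mg/ml) or 0.1% BSA in serum-free medium as a negative control. HUVEC (20,000 per well) were then plated in serum-free medium with or without 1 μM test agent, and adherent cells were quantified.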

Homo sapiens [8] = assay: Potentiation of bevacizumab-induced inhibition of activated form of pMAPK expression in human GEO tumor xenografts in BALB/c mouse at 1 mg/kg, ip three times a week for 4 weeks measured after 8 weeks by ELISA; format: functional, organism-based; design: dose 1 mg/kg
Homo sapiens [9] = assay: Potentiation of bevacizumab-induced inhibition of hVEGF level in human GEO tumor xenografts in BALB/c mouse at 1 mg/kg, ip three times a week for 4 weeks measured after 8 weeks by ELISA; format: functional, organism-based; design: dose 1 mg/kg; in short: as §2
Homo sapiens [10] = assay: Inhibition of hVEGF level in human GEO tumor xenografts in BALB/c mouse at 1 mg/kg, ip three times a week for 4 weeks measured after 8 weeks by ELISA; format: functional, organism-based; design: dose 1 mg/kg; in short: as §2
[11] = Potentiation of cetuximab-induced cytotoxicity in human MDA468 cells assessed as lysis at 5 uM by ADCC assay; format: functional, MDA-MB-468
In short: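 Effector cells were nonadherent PBLs from human PBMCs, preincubated 24 h with or without 5 μM test agent. MDA468 targets were loaded with BATDA, treated with or without cetuximab (10 μg/ml), and mixed with effectors at varying ratios for 2 h at 37°C. Lysis was read by europium fluorescence in the supernatant.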

Homo sapiens [12] = assay: Inhibition of mVEGF level in human GEO tumor xenografted in BALB/c mouse at 1 mg/kg, ip three times a week for 4 weeks measured after 8 weeks by ELISA; format: functional, organism-based; design: dose 1 mg/kg; in short: as §2
HUVEC [13] = assay: Inhibition of VEGF-stimulated network formation in HUVEC at 1 uM; format: functional, cell-based; conditions: Homo sapiens
In short: (§3)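 HUVEC (4 × 10^5) in RPMI 1640 were seeded on solidified Matrigel (prepared 30 min at 37°C), with or without 1 μM test agent. Cultures were kept at 37°C and photographed at 0 and 24 h to assess capillary tube and network formation.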

HUVEC [14] = assay: Inhibition of VEGF-stimulated capillary tube formation in HUVEC at 1 uM; format: functional, cell-based; conditions: Homo sapiens; in short: as §3
Homo sapiens [15] = assay: Potentiation of bevacizumab-induced antitumor activity against human GEO tumor xenografted BALB/c mouse at 1 mg/kg, ip three times a week for 4 weeks measured after 8 weeks; format: functional, organism-based; design: dose 1 mg/kg
In short: (§4)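 Athymic nude mice, five weeks old, received s.c. GEO, LS174T or GEO-CR cells (10^7 per mouse) in Matrigel and were randomized at day 7, 10 per group. Dosing was i.p. 1 mg/kg three times weekly plus i.p. bevacizumab 5 mg/kg twice weekly, on days 7–11, 14–18 and 21–25; only the first agent continued on days 28–32. Tumor volume = π/6 × larger × (smaller diameter)². Analysis was by Student's t test.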

LS174T [16] = assay: Potentiation of bevacizumab-induced antitumor activity against human LS174T tumor xenografted BALB/c mouse at 1 mg/kg, ip three times a week for 4 weeks measured after 8 weeks; format: functional; conditions: route intraperitoneal; in short: as §4
Homo sapiens [17] = assay: Potentiation of bevacizumab-induced inhibition of activated form of pAkt expression in human GEO tumor xenografts in BALB/c mouse at 1 mg/kg, ip three times a week for 4 weeks measured after 8 weeks by ELISA; format: functional, organism-based; design: dose 1 mg/kg
Homo sapiens [18] = assay: Potentiation of bevacizumab-induced inhibition of activated form of VEGF expression in human GEO tumor xenografts in BALB/c mouse at 1 mg/kg, ip three times a week for 4 weeks measured after 8 week by ELISA; format: functional, organism-based; design: dose 1 mg/kg
Homo sapiens [19] = assay: Inhibition of total amount of MAPK and Akt in human GEO tumor xenografts in BALB/c mouse at 1 mg/kg, ip three times a week for 4 weeks measured after 8 weeks by ELISA; format: functional, organism-based; design: dose 1 mg/kg
LS174T [20] = assay: Potentiation of bevacizumab-induced antitumor activity against human LS174T tumor xenografted BALB/c mouse assessed as induction of necrosis at 1 mg/kg, ip three times for week for 4 weeks measured after 8 weeks; format: functional; conditions: route intraperitoneal
In short: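 LS174T s.c. xenografts (10^7 cells in Matrigel) in nude mice received the combined i.p. schedule (1 mg/kg three times weekly plus bevacizumab 5 mg/kg twice weekly). Necrosis was judged by pathological and immunohistochemical analysis of formalin-fixed paraffin sections (5 μm).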

Homo sapiens [21] = assay: Inhibition of activated form of pMAPK expression in human GEO tumor xenografts in BALB/c mouse at 1 mg/kg, ip three times a week for 4 weeks measured after 8 weeks by ELISA; format: functional, organism-based; design: dose 1 mg/kg
LS174T [22] = assay: Antitumor activity against human LS174T tumor xenografted BALB/c mouse assessed as tumor volume at 1 mg/kg, ip three times a week for 4 weeks measured after 8 weeks; format: functional; conditions: route intraperitoneal; in short: as §1
[23] = Potentiation of bevacizumab-induced antitumor activity in cetuximab-resistant human GEO-CR tumor xenografted BALB/c mouse assessed tumor volume at 1 mg/kg, ip; format: functional; conditions: route intraperitoneal; in short: as §4

Structure (SMILES): Cc1cn([C@H]2C[C@H](OP(O)(=S)OC[C@H]3O[C@@H](n4ccc(N)nc4=O)[C@H](O)[C@@H]3OP(O)(=S)OC[C@H]3O[C@@H](n4cc(C)c(=O)[nH]c4=O)C[C@@H]3OP(O)(=S)OC[C@H]3O[C@@H](n4cnc5c(=O)nc(N)[nH]c54)[C@H](O)[C@@H]3OP(O)(=S)OC[C@H]3O[C@@H](n4cnc5c(N)ncnc54)[C@H](O)[C@@H]3OP(O)(=S)OC[C@H]3O[C@@H](n4ccc(N)nc4=O)[C@H](O)[C@@H]3OP(O)(=S)OC[C@H]3O[C@@H](n4ccc5c(=O)nc(N)[nH]c54)C[C@@H]3OP(O)(=S)OC[C@H]3O[C@@H](n4cc(C)c(=O)[nH]c4=O)C[C@@H]3OP(O)(=S)OC[C@H]3O[C@@H](n4cc(C)c(=O)[nH]c4=O)C[C@@H]3OP(O)(=S)OC[C@H]3O[C@@H](n4ccc(N)nc4=O)[C@H](O)[C@@H]3OP(O)(=S)OC[C@H]3O[C@@H](n4cc(C)c(=O)[nH]c4=O)C[C@@H]3OP(O)(=S)OCC(O)COP(O)(=S)O[C@H]3C[C@H](n4cc(C)c(=O)[nH]c4=O)O[C@@H]3COP(O)(=S)O[C@H]3[C@@H](O)[C@H](n4ccc(=N)[nH]c4=O)O[C@@H]3COP(O)(=S)O[C@H]3C[C@H](n4cc(C)c(=O)[nH]c4=O)O[C@@H]3COP(O)(=S)O[C@H]3C[C@H](n4cc(C)c(=O)[nH]c4=O)O[C@@H]3COP(O)(=S)O[C@H]3C[C@H](n4ccc5c(=O)nc(N)[nH]c54)O[C@@H]3COP(O)(=S)O[C@H]3[C@@H](O)[C@H](n4ccc(N)nc4=O)O[C@@H]3COP(O)(=S)O[C@H]3[C@@H](O)[C@H](n4cnc5c(N)ncnc54)O[C@@H]3COP(O)(=S)O[C@H]3[C@@H](O)[C@H](n4cnc5c(=O)nc(N)[nH]c54)O[C@@H]3COP(O)(=S)O[C@H]3C[C@H](n4cc(C)c(=O)[nH]c4=O)O[C@@H]3COP(O)(=S)O[C@H]3[C@@H](O)[C@H](n4ccc(N)nc4=O)O[C@@H]3COP(O)(=S)O[C@H]3C[C@H](n4cc(C)c(=O)[nH]c4=O)O[C@@H]3CO)[C@@H](CO)O2)c(=O)[nH]c1=O (stereo partly drawn)
- Activity (Homo sapiens [1]): Active
- Activity (HUVEC [2]): Active
- Activity (Homo sapiens [3]): inactive
- Activity (Homo sapiens [4]): Active
- Activity (Homo sapiens [5]): inactive
- Activity (Homo sapiens [6]): Active
- Activity (HUVEC [7]): Active
- Activity (Homo sapiens [8]): Active
- Activity (Homo sapiens [9]): Active
- Activity (Homo sapiens [10]): Active
- Activity [11]: 60%
- Activity (Homo sapiens [12]): inactive
- Activity (HUVEC [13]): Active
- Activity (HUVEC [14]): Active
- Activity (Homo sapiens [15]): Active
- Activity (LS174T [16]): 95%
- Activity (Homo sapiens [17]): Active
- Activity (Homo sapiens [18]): Active
- Activity (Homo sapiens [19]): inactive
- Activity (LS174T [20]): 90%
- Activity (Homo sapiens [21]): Active
- Activity (LS174T [22]): 1.6 cm3
- Activity [23]: 0.15 cm3
